In ChEMBL document CHEMBL1833921, “Synthesis and biological evaluation of phenstatin metabolites” (Bioorg Med Chem, 2011):

How the values were obtained:
[1] = tested on: MDA-MB-468; test: Cytotoxicity against human MDA-MB-468 cells assessed as growth inhibition at 10^-5 M after 48 hrs by sulforhodamine B assay; assay type: functional; conditions: MDA-MB-468, 48 h, read-out: GI
[2] = tested on: Hs-578T; test: Cytotoxicity against human HS578T cells assessed as growth inhibition at 10^-5 M after 48 hrs by sulforhodamine B assay; assay type: functional; conditions: read-out: GI
[3] = tested on: MDA-MB-231; test: Cytotoxicity against human MDA-MB-231/ATCC cells assessed as growth inhibition at 10^-5 M after 48 hrs by sulforhodamine B assay; assay type: functional; conditions: MDA-MB-231, 48 h, read-out: GI
[4] = tested on: MCF7; test: Cytotoxicity against human MCF7 cells assessed as growth inhibition at 10^-5 M after 48 hrs by sulforhodamine B assay; assay type: functional; conditions: MCF7, 48 h, read-out: GI
[5] = tested on: SF-539; test: Cytotoxicity against human SF539 cells assessed as growth inhibition at 10^-5 M after 48 hrs by sulforhodamine B assay; assay type: functional; conditions: SF-539, 48 h, read-out: GI
[6] = tested on: SF-295; test: Cytotoxicity against human SF295 cells assessed as growth inhibition at 10^-5 M after 48 hrs by sulforhodamine B assay; assay type: functional; conditions: SF-295, 48 h, read-out: GI
[7] = tested on: SF-268; test: Cytotoxicity against human SF268 cells assessed as growth inhibition at 10^-5 M after 48 hrs by sulforhodamine B assay; assay type: functional; conditions: SF-268, 48 h, read-out: GI
[8] = tested on: DU-145; test: Cytotoxicity against human DU145 cells assessed as growth inhibition at 10^-5 M after 48 hrs by sulforhodamine B assay; assay type: functional; conditions: DU-145, 48 h, read-out: GI
[9] = tested on: UO-31; test: Cytotoxicity against human UO31 cells assessed as growth inhibition at 10^-5 M after 48 hrs by sulforhodamine B assay; assay type: functional; conditions: UO-31, 48 h, read-out: GI
[10] = tested on: SN12C; test: Cytotoxicity against human SN12C cells assessed as growth inhibition at 10^-5 M after 48 hrs by sulforhodamine B assay; assay type: functional; conditions: read-out: GI
[11] = tested on: RXF 393; test: Cytotoxicity against human RXF393 cells assessed as growth inhibition at 10^-5 M after 48 hrs by sulforhodamine B assay; assay type: functional; conditions: RXF 393, 48 h, read-out: GI
[12] = tested on: CAKI-1; test: Cytotoxicity against human Caki1 cells assessed as growth inhibition at 10^-5 M after 48 hrs by sulforhodamine B assay; assay type: functional; conditions: CAKI-1, 48 h, read-out: GI
[13] = tested on: SK-OV-3; test: Cytotoxicity against human SKOV3 cells assessed as growth inhibition at 10^-5 M after 48 hrs by sulforhodamine B assay; assay type: functional; conditions: SK-OV-3, 48 h, read-out: GI
[14] = tested on: NCI/ADR-RES; test: Cytotoxicity against human NCI/ADR-RES cells assessed as growth inhibition at 10^-5 M after 48 hrs by sulforhodamine B assay; assay type: functional; conditions: read-out: GI
[15] = tested on: OVCAR-5; test: Cytotoxicity against human OVCAR5 cells assessed as growth inhibition at 10^-5 M after 48 hrs by sulforhodamine B assay; assay type: functional; conditions: OVCAR-5, 48 h, read-out: GI
[16] = tested on: OVCAR-4; test: Cytotoxicity against human OVCAR4 cells assessed as growth inhibition at 10^-5 M after 48 hrs by sulforhodamine B assay; assay type: functional; conditions: OVCAR-4, 48 h, read-out: GI
[17] = tested on: OVCAR-3; test: Cytotoxicity against human OVCAR3 cells assessed as growth inhibition at 10^-5 M after 48 hrs by sulforhodamine B assay; assay type: functional; conditions: OVCAR-3, 48 h, read-out: GI
[18] = tested on: UACC-62; test: Cytotoxicity against human UACC62 cells assessed as growth inhibition at 10^-5 M after 48 hrs by sulforhodamine B assay; assay type: functional; conditions: UACC-62, 48 h, read-out: GI
[19] = tested on: SK-MEL-28; test: Cytotoxicity against human SK-MEL-28 cells assessed as growth inhibition at 10^-5 M after 48 hrs by sulforhodamine B assay; assay type: functional; conditions: SK-MEL-28, 48 h, read-out: GI
[20] = tested on: SK-MEL-2; test: Cytotoxicity against human SK-MEL-2 cells assessed as growth inhibition at 10^-5 M after 48 hrs by sulforhodamine B assay; assay type: functional; conditions: SK-MEL-2, 48 h, read-out: GI
[21] = tested on: MDA-MB-435; test: Cytotoxicity against human MDA-MB-435 cells assessed as growth inhibition at 10^-5 M after 48 hrs by sulforhodamine B assay; assay type: functional; conditions: MDA-MB-435, 48 h, read-out: GI
[22] = tested on: M14; test: Cytotoxicity against human M14 cells assessed as growth inhibition at 10^-5 M after 48 hrs by sulforhodamine B assay; assay type: functional; conditions: M14, 48 h, read-out: GI
[23] = tested on: KM12; test: Cytotoxicity against human KM12 cells assessed as growth inhibition at 10^-5 M after 48 hrs by sulforhodamine B assay; assay type: functional; conditions: KM12, 48 h, read-out: GI
[24] = tested on: HCT-15; test: Cytotoxicity against human HCT15 cells assessed as growth inhibition at 10^-5 M after 48 hrs by sulforhodamine B assay; assay type: functional; conditions: HCT-15, 48 h, read-out: GI
[25] = tested on: HCT-116; test: Cytotoxicity against human HCT116 cells assessed as growth inhibition at 10^-5 M after 48 hrs by sulforhodamine B assay; assay type: functional; conditions: HCT-116, 48 h, read-out: GI
[26] = tested on: HCC 2998; test: Cytotoxicity against human HCC2998 cells assessed as growth inhibition at 10^-5 M after 48 hrs by sulforhodamine B assay; assay type: functional; conditions: HCC 2998, 48 h, read-out: GI
[27] = tested on: COLO 205; test: Cytotoxicity against human COLO205 cells assessed as growth inhibition at 10^-5 M after 48 hrs by sulforhodamine B assay; assay type: functional; conditions: COLO 205, 48 h, read-out: GI
[28] = tested on: NCI-H522; test: Cytotoxicity against human NCI-H522 cells assessed as growth inhibition at 10^-5 M after 48 hrs by sulforhodamine B assay; assay type: functional; conditions: NCI-H522, 48 h, read-out: GI
[29] = tested on: NCI-H460; test: Cytotoxicity against human NCI-H460 cells assessed as growth inhibition at 10^-5 M after 48 hrs by sulforhodamine B assay; assay type: functional; conditions: NCI-H460, 48 h, read-out: GI
[30] = tested on: NCI-H322M; test: Cytotoxicity against human NCI-H322M cells assessed as growth inhibition at 10^-5 M after 48 hrs by sulforhodamine B assay; assay type: functional; conditions: read-out: GI
[31] = tested on: EKVX; test: Cytotoxicity against human EKVX cells assessed as growth inhibition at 10^-5 M after 48 hrs by sulforhodamine B assay; assay type: functional; conditions: read-out: GI
[32] = tested on: A549; test: Cytotoxicity against human A549/ATCC cells assessed as growth inhibition at 10^-5 M after 48 hrs by sulforhodamine B assay; assay type: functional; conditions: A549, 48 h, read-out: GI
[33] = tested on: K562; test: Cytotoxicity against human K562 cells assessed as growth inhibition at 10^-5 M after 48 hrs by sulforhodamine B assay; assay type: functional; conditions: K562, 48 h, read-out: GI
[34] = tested on: HL-60(TB); test: Cytotoxicity against human HL-60(TB) cells assessed as growth inhibition at 10^-5 M after 48 hrs by sulforhodamine B assay; assay type: functional; conditions: HL-60, 48 h, read-out: GI
[35] = tested on: CCRF-CEM; test: Cytotoxicity against human CCRF-CEM cells assessed as growth inhibition at 10^-5 M after 48 hrs by sulforhodamine B assay; assay type: functional; conditions: read-out: GI
[36] = Inhibition of bovine brain tubulin polymerization after 30 mins by turbidimetry analysis; parameters: species or system Bos taurus
Method in brief: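 Lyophilized bovine brain tubulin (97%) reconstituted to 5 mg/mL in 80 mM PIPES pH 6.9, 2 mM MgCl₂, 0.5 mM EGTA, 1.0 mM GTP and 5% glycerol. Compound in DMSO was added to this solution in a quartz cuvette at 0 °C. Assembly was followed as the rise in absorbance at 340 nm at 37 °C. IC₅₀ is the molar concentration halving the extent of assembly after 30 min.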

[37] = Solubility in water; assay type: physicochemical; conditions: buffer
[38] = tested on: HT-29; test: Cytotoxicity against human HT29 cells after 48 hrs by sulforhodamine B assay; assay type: functional; conditions: HT-29, 48 h
[39] = tested on: A549; test: Cytotoxicity against human A549 cells after 48 hrs by sulforhodamine B assay; assay type: functional; conditions: A549, 48 h
[40] = tested on: HL-60; test: Cytotoxicity against human HL60 cells after 48 hrs by sulforhodamine B assay; assay type: functional; conditions: HL-60, 48 h
[41] = tested on: MCF7; test: Cytotoxicity against human MCF7 cells after 48 hrs by sulforhodamine B assay; assay type: functional; conditions: MCF7, 48 h
[42] = tested on: SF-295; test: Cytotoxicity against human SF295 cells after 48 hrs by sulforhodamine B assay; assay type: functional; conditions: SF-295, 48 h
[43] = tested on: DU-145; test: Cytotoxicity against human DU145 cells after 48 hrs by sulforhodamine B assay; assay type: functional; conditions: DU-145, 48 h
[44] = tested on: A498; test: Cytotoxicity against human A498 cells after 48 hrs by sulforhodamine B assay; assay type: functional; conditions: A498, 48 h
[45] = tested on: OVCAR-3; test: Cytotoxicity against human OVCAR3 cells after 48 hrs by sulforhodamine B assay; assay type: functional; conditions: OVCAR-3, 48 h
[46] = tested on: COLO 205; test: Cytotoxicity against human COLO205 cells after 48 hrs by sulforhodamine B assay; assay type: functional; conditions: COLO 205, 48 h
[47] = tested on: NCI-H460; test: Cytotoxicity against human NCI-H460 cells after 48 hrs by sulforhodamine B assay; assay type: functional; conditions: NCI-H460, 48 h

Structure (SMILES): COc1cc2c(c(O)c1OC)C(=O)c1cc(OC)c(OC)c(OC)c1C2=O
- inhibition of growth at 10 µM [1]: 22.4%
- inhibition of growth at 10 µM [2]: 16.9%
- inhibition of growth at 10 µM [3]: 21.3%
- inhibition of growth at 10 µM [4]: 26.7%
- inhibition of growth at 10 µM [5]: 16.2%
- inhibition of growth at 10 µM [6]: 37.9%
- inhibition of growth at 10 µM [7]: 22.2%
- inhibition of growth at 10 µM [8]: 7.83%
- inhibition of growth at 10 µM [9]: 0%
- inhibition of growth at 10 µM [10]: 8.73%
- inhibition of growth at 10 µM [11]: 2.66%
- inhibition of growth at 10 µM [12]: 7.07%
- inhibition of growth at 10 µM [13]: 9.78%
- inhibition of growth at 10 µM [14]: 20.3%
- inhibition of growth at 10 µM [15]: 7.52%
- inhibition of growth at 10 µM [16]: 60.2%
- inhibition of growth at 10 µM [17]: 0%
- inhibition of growth at 10 µM [18]: 6.13%
- inhibition of growth at 10 µM [19]: 15%
- inhibition of growth at 10 µM [20]: 0%
- inhibition of growth at 10 µM [21]: 16.9%
- inhibition of growth at 10 µM [22]: 0%
- inhibition of growth at 10 µM [23]: 0%
- inhibition of growth at 10 µM [24]: 0%
- inhibition of growth at 10 µM [25]: 11.8%
- inhibition of growth at 10 µM [26]: 0%
- inhibition of growth at 10 µM [27]: 0%
- inhibition of growth at 10 µM [28]: 29.5%
- inhibition of growth at 10 µM [29]: 9.33%
- inhibition of growth at 10 µM [30]: 0%
- inhibition of growth at 10 µM [31]: 13.5%
- inhibition of growth at 10 µM [32]: 26.1%
- inhibition of growth at 10 µM [33]: 0%
- inhibition of growth at 10 µM [34]: 6.14%
- inhibition of growth at 10 µM [35]: 0%
- IC50 [36]: > 100000 nM

Structure (SMILES): COc1ccc(C(=O)c2cc(OC)c(OC)c(OC)c2)cc1OP(=O)([O-])[O-].[Na+].[Na+]
- solubility [37]: soluble

Structure (SMILES): COc1ccc(C(=O)c2cc(OC)c(OC)c(OC)c2)cc1O [PHENSTATIN]
- GI50 [38]: 1800 nM
- GI50 [39]: 290 nM
- GI50 [40]: 31 nM
- GI50 [41]: 34 nM
- GI50 [42]: 52 nM
- GI50 [43]: 34 nM
- GI50 [44]: 380 nM
- GI50 [45]: 2.3 nM
- GI50 [46]: 4860 nM
- GI50 [47]: 5.7 nM
- IC50 [36]: 15000 nM
- solubility [37]: soluble
